According to ChEMBL document CHEMBL2086331, “Novel triazolopyridylbenzamides as potent and selective p38α inhibitors” (Bioorg Med Chem Lett, 2012):

Legend:
Blood = experiment: Inhibition of LPS-induced TNFalpha production in human whole blood; assay type: functional, tissue-based
[1] = Stability in rat hepatic microsomes assessed as compound turnover at 5 uM incubated for 30 mins in presence of NADPH; assay type: ADME; conditions: liver microsomes, read-out: Drug degradation
Procedure, shortened: (§1)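 Rat or human hepatic microsomes (1 mg/mL) with NADPH, test compound 5 µM, 30 min at 37 °C; readout is % turnover of parent.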

[2] = Stability in human hepatic microsomes assessed as compound turnover at 5 uM incubated for 30 mins in presence of NADPH; assay type: ADME; conditions: liver microsomes, read-out: Drug degradation; procedure, shortened: as §1
[3] = Passive permeability from basolateral to apical side in human Caco2 cells at 12.5 uM; assay type: ADME, cell-based; conditions: Caco-2, read-out: permeability
Procedure, shortened: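 Caco-2 monolayer, test compound 12.5 µM; passive apparent permeability measured in both AB and BA directions, reported in 10^-6 cm/s.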

CHO [4] = experiment: Cytotoxicity against CHO cells; assay type: cell-based; conditions: Cricetulus griseus
[5] = Protein binding in rat plasma; assay type: ADME, cell-free; conditions: read-out: PPB (converted)
[6] = Protein binding in human plasma; assay type: ADME, cell-free; conditions: read-out: PPB (converted)
[7] = Half life in Wistar rat at 1 mg/kg, iv; assay type: ADME, organism-based; parameters: dose 1 mg/kg, route intravenous; conditions: in vivo
Procedure, shortened: (§2)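 Wistar rats, single dose either iv 1 mg/kg in 40% PEG + 0.4% HCl 1 N, or oral 10 mg/kg in 0.5% methylcellulose + 0.1% Tween 80; plasma PK parameters reported as mean values (n = 2).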

[8] = AUC in Wistar rat at 1 mg/kg, iv; assay type: ADME, organism-based; parameters: dose 1 mg/kg, route intravenous; conditions: plasma; procedure, shortened: as §2
[9] = Clearance in Wistar rat at 1 mg/kg, iv; assay type: ADME, organism-based; parameters: dose 1 mg/kg, route intravenous; conditions: in vivo; procedure, shortened: as §2
[10] = Volume of distribution at steady state in Wistar rat at 1 mg/kg, iv; assay type: ADME, organism-based; parameters: dose 1 mg/kg, route intravenous; conditions: in vivo, read-out: Vdss; procedure, shortened: as §2
[11] = Cmax in Wistar rat at 10 mg/kg, po; assay type: ADME, organism-based; parameters: dose 10 mg/kg, route oral; conditions: in vivo; procedure, shortened: as §2
[12] = AUC in Wistar rat at 10 mg/kg, po; assay type: ADME, organism-based; parameters: dose 10 mg/kg, route oral; conditions: plasma; procedure, shortened: as §2
[13] = Oral bioavailability in Wistar rat at 10 mg/kg; assay type: ADME, organism-based; conditions: in vivo; procedure, shortened: as §2
[14] = AUC in beagle dog at 1 mg/kg, iv; assay type: ADME, organism-based, Canis lupus familiaris; parameters: dose 1 mg/kg, route intravenous; conditions: plasma
Procedure, shortened: (§3)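 Beagle dogs dosed 1 mg/kg iv or 1 mg/kg po; pharmacokinetic parameters reported as mean values of n = 2 animals.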

[15] = Clearance in beagle dog at 1 mg/kg, iv; assay type: ADME, organism-based, Canis lupus familiaris; parameters: dose 1 mg/kg, route intravenous; conditions: in vivo; procedure, shortened: as §3
[16] = Volume of distribution at steady state in beagle dog at 1 mg/kg, iv; assay type: ADME, organism-based, Canis lupus familiaris; parameters: dose 1 mg/kg, route intravenous; conditions: in vivo, read-out: Vdss; procedure, shortened: as §3
[17] = Half life in beagle dog at 1 mg/kg, iv; assay type: ADME, organism-based, Canis lupus familiaris; parameters: dose 1 mg/kg, route intravenous; conditions: in vivo; procedure, shortened: as §3
CHO [18] = experiment: Toxicity against CHO cells; assay type: cell-based, Cricetulus griseus; conditions: chinese hamster
Cytochrome P450 1A2 = biological target: T1, Cytochrome P450 1A2 (Homo sapiens, UniProt P05177); experiment: Inhibition of CYP1A2 at < 25 uM; assay type: ADME
T1 sequence (P05177 whole entry): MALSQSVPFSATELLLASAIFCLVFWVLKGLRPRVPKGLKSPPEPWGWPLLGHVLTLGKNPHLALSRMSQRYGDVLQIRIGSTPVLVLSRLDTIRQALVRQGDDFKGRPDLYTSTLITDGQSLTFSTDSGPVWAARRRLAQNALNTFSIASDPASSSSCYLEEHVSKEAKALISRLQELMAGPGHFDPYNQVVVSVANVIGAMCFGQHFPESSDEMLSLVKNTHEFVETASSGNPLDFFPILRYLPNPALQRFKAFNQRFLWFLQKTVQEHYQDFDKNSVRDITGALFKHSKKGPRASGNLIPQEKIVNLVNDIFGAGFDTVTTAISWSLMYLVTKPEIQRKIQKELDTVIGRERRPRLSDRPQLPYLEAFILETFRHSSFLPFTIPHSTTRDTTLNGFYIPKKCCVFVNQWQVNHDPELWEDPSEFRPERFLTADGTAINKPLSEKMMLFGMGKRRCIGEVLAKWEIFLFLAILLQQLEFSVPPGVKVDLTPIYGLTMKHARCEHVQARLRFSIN

Cytochrome P450 3A4 = Cytochrome P450 3A4 (Homo sapiens, UniProt P08684); experiment: Inhibition of CYP3A4 at < 25 uM; assay type: ADME
Cytochrome P450 2C9 = Cytochrome P450 2C9 (Homo sapiens, UniProt P11712); experiment: Inhibition of CYP2C9 at < 25 uM; assay type: ADME
Cytochrome P450 2C19 = Cytochrome P450 2C19 (Homo sapiens, UniProt P33261); experiment: Inhibition of CYP2C19 at < 25 uM; assay type: ADME
Cytochrome P450 2D6 = Cytochrome P450 2D6 (Homo sapiens, UniProt P10635); experiment: Inhibition of CYP2D6 at < 25 uM; assay type: ADME
[19] = biological target: RAF proto-oncogene serine/threonine-protein kinase (Homo sapiens, UniProt P04049); experiment: Inhibition of c-Raf at 10 uM
Procedure, shortened: (§4)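 Upstate 55-kinase panel; single inhibitor concentration 10 µM, duplicate wells, ATP at the Km of each kinase.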

[20] = biological target: Proto-oncogene tyrosine-protein kinase receptor Ret (Homo sapiens, UniProt P07949); experiment: Inhibition of RET at 10 uM; procedure, shortened: as §4
in vitro = conditions: human, Caco-2

Chain of Cytochrome P450 2C19 (P33261 whole entry): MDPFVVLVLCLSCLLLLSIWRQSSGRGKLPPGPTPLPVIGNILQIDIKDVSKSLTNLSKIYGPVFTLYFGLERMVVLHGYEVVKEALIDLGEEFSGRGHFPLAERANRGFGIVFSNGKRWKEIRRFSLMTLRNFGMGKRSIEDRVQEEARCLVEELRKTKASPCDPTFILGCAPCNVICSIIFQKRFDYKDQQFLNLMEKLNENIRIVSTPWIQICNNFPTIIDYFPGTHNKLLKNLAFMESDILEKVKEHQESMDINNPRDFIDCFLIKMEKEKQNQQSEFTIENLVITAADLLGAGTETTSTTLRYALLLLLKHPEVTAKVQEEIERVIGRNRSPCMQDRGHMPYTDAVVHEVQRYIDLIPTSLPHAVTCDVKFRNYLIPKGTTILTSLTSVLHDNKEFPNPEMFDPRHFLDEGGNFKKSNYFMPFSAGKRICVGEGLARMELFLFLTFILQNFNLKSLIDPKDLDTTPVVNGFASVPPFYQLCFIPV
Chain of Proto-oncogene tyrosine-protein kinase receptor Ret (P07949 whole entry): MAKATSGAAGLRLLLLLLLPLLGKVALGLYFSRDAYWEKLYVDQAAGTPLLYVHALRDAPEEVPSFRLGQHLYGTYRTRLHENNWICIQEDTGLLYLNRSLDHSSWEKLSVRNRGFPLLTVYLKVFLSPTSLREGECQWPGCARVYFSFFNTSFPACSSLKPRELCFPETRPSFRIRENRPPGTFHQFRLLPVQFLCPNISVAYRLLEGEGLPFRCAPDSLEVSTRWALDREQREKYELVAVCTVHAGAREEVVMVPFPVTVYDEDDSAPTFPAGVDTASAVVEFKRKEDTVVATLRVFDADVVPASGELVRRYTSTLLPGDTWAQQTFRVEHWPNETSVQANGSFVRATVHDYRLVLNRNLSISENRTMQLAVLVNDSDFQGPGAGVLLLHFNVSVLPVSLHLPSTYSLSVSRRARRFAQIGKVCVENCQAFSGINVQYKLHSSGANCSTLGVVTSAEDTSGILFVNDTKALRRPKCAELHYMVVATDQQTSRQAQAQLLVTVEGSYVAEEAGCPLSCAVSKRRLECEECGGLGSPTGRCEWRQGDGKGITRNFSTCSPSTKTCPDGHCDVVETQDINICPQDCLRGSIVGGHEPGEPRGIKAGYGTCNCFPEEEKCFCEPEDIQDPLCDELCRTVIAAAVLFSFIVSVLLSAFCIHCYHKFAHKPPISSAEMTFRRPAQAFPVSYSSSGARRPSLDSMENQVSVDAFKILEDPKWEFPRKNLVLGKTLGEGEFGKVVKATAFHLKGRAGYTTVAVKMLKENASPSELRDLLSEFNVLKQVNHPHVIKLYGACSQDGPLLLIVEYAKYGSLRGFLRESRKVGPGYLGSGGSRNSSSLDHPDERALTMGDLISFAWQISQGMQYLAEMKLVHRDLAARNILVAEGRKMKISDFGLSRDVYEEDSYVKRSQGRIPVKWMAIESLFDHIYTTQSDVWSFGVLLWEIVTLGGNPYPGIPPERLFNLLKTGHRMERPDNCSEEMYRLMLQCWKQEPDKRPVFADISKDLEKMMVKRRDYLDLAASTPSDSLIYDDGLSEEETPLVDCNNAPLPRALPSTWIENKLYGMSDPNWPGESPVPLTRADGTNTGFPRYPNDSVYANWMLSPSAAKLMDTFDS
Chain of Cytochrome P450 2D6 (P10635 whole entry): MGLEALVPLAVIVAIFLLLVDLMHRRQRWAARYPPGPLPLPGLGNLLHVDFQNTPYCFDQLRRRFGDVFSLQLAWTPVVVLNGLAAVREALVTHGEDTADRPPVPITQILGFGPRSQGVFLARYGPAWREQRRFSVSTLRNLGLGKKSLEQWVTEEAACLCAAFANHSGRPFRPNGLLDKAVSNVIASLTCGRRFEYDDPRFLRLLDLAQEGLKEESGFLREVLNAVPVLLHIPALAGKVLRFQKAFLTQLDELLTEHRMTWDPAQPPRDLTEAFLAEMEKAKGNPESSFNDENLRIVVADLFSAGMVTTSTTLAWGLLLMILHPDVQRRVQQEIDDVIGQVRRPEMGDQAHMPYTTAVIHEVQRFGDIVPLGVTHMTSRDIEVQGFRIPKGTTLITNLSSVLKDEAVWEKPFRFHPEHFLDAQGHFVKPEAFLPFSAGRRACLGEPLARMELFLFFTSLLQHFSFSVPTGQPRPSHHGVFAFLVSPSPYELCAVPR
Chain of RAF proto-oncogene serine/threonine-protein kinase (P04049 whole entry): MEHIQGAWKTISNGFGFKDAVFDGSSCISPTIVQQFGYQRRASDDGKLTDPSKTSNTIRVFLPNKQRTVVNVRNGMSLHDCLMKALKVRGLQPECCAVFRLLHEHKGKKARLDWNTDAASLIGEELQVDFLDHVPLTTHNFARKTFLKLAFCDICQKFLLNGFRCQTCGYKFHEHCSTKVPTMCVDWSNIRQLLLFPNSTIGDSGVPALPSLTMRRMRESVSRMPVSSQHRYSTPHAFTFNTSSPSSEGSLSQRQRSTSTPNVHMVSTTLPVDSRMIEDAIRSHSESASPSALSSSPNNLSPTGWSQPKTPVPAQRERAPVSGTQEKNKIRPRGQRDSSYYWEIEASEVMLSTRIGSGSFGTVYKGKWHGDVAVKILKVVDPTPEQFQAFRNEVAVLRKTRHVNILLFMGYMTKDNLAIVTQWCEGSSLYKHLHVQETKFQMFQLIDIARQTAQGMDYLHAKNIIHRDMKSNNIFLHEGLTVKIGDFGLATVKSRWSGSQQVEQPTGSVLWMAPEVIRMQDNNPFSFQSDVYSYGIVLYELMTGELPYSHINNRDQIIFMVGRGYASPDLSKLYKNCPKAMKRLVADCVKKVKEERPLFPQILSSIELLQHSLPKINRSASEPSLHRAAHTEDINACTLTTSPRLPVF
Chain of Cytochrome P450 3A4 (P08684 whole entry): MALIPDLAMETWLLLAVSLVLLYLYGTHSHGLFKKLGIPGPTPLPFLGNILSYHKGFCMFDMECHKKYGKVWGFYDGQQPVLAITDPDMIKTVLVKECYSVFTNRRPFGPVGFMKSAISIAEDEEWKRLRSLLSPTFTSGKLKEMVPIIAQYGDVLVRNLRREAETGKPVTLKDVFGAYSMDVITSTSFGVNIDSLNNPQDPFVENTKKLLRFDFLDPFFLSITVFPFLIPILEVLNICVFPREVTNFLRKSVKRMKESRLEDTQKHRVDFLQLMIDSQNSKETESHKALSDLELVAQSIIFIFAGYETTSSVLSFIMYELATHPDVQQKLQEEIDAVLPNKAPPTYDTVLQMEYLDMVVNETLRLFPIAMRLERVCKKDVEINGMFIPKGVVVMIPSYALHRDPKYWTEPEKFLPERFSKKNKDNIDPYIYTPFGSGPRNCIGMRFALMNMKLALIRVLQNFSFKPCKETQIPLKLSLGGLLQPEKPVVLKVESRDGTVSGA
Chain of Cytochrome P450 2C9 (P11712 whole entry): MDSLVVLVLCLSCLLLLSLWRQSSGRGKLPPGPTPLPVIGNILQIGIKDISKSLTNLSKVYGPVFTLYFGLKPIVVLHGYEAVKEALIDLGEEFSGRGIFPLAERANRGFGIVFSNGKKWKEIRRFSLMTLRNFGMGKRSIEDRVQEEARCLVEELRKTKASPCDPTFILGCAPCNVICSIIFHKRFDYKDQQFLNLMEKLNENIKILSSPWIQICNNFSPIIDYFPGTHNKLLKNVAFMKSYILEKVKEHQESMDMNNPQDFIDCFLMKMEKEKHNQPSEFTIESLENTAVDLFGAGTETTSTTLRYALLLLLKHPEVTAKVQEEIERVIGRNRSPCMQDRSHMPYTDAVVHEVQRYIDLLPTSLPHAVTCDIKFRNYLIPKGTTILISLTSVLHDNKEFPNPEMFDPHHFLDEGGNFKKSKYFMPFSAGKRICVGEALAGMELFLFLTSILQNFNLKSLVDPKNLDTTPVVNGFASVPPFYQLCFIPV

Cc1ccc(C(=O)NC2CC2)cc1-c1ccn2c(-c3ccccc3Cl)nnc2c1
IC50 (Blood): 20 nM

COC(C)c1nnc2cc(-c3cc(C(=O)NC4CC4)cc(F)c3C)ccn12 (configuration not stated)
IC50 (Blood): 257 nM

Cc1ccc(C(=O)NC2CC2)cc1-c1ccn2c(C3CCOCC3)nnc2c1
IC50 (Blood): 667 nM

Cc1c(F)cc(C(=O)NC2CC2)cc1-c1ccn2c(-c3ccncc3Cl)nnc2c1
IC50 (Blood): 84 nM

Cc1c(F)cc(C(=O)NC2CC2)cc1-c1ccn2c(C(C)(C)C)nnc2c1
IC50 (Blood): 48 nM
metabolised at 0.5 h, 5 µM [1]: < 5%
metabolised at 0.5 h, 5 µM [2]: < 5%
Papp B→A at 12.5 µM [3]: 23 ×10⁻⁶ cm/s
IC50 (CHO [4]): 107000 nM
fraction unbound [5]: 0.21
fraction unbound [6]: 0.16
half-life [7]: 3.8 h
AUC [8]: 2670 ng·h/mL
clearance [9]: 6.5 mL/min/kg
Vd [10]: 1.3 L/kg
Cmax [11]: 2580 ng/mL
AUC [12]: 17800 ng·h/mL
bioavailability [13]: 66%
AUC [14]: 2770 ng·h/mL
clearance [15]: 6.2 mL/min/kg
Vd [16]: 1.6 L/kg
half-life [17]: 3.5 h
Activity (CHO [18]): Non-toxic
inhibition (INH) (Cytochrome P450 1A2): Not Active
inhibition (INH) (Cytochrome P450 3A4): Not Active
inhibition (INH) (Cytochrome P450 2C9): Not Active
inhibition (INH) (Cytochrome P450 2C19): Not Active
inhibition (INH) (Cytochrome P450 2D6): Not Active
inhibition [19]: 66%
inhibition [20]: 66%
Papp A→B at 12.5 µM (in vitro): 27 ×10⁻⁶ cm/s

Cc1c(F)cc(C(=O)NC2CC2)cc1-c1c(F)cn2c(C3CC3)nnc2c1F
IC50 (Blood): 1470 nM

Cc1c(F)cc(C(=O)NC2CC2)cc1-c1ccn2c(C3(C)CC3)nnc2c1
IC50 (Blood): 117 nM

Cc1c(F)cc(C(=O)NC2CC2)cc1-c1ccn2c(-c3ccccc3Cl)nnc2c1
IC50 (Blood): 7.2 nM

Cc1c(F)cc(C(=O)NC2CC2)cc1-c1ccn2c(C(N)=O)nnc2c1
IC50 (Blood): 1840 nM

Cc1ccc(C(=O)NC2CC2)cc1-c1c(F)cn2c(C(C)(C)C)nnc2c1F
IC50 (Blood): 516 nM

Cc1ccc(C(=O)NC2CC2)cc1-c1ccn2c(-c3ccncc3Cl)nnc2c1
IC50 (Blood): 305 nM

Cc1ccc(C(=O)NC2CC2)cc1-c1ccc2c(N3CCCCC3)noc2c1
IC50 (Blood): 98 nM

Cc1c(F)cc(C(=O)NC2CC2)cc1-c1ccn2c(C(C)(C)N(C)C)nnc2c1
IC50 (Blood): 84 nM

Cc1c(F)cc(C(=O)NC2CC2)cc1-c1c(F)cn2c(C(C)(C)N)nnc2c1F
IC50 (Blood): 822 nM

Cc1c(F)cc(C(=O)NC2CC2)cc1-c1ccn2c(C3CCOCC3)nnc2c1
IC50 (Blood): 405 nM

Cc1ccc(C(=O)NC2CC2)cc1-c1ccn2c(C3(C)CC3)nnc2c1
IC50 (Blood): 232 nM
